In the library only some 3.5% were active in any assay of this set; here they are far more common.
RGS4 act – RGS4 potentiators or activators, primary screen, cell-based, HEK293 M3R inducible RGS4, calcium flux; hit rate 0.92% among 310,000; AID 463111, 2010; B-score at 10 µM; carbachol calcium flux Fluo4; hits give low values;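 active means B-score of the integrated calcium signal more than 4 SD below the library mean, with starting fluorescence not abnormally high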;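 further: negative B-score means reduced calcium response which marks RGS4 activation or potentiation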
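Assay system: HEK293 FlpIn-TREx cells, stable M3R, doxycycline-inducible RGS4 / Probe or stimulus: carbachol, ECmax concentration / Times: overnight RGS4 induction, 30 min dye load 37 °C, 20 min compound RT / Signal: kinetic calcium fluorescence imaging with Fluo4-AM dye, 2 µM / Measure: Agonist-evoked peak-minus-minimum fluorescence over baseline, integrated ratio, B score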
RGS4 block – RGS4 inhibitors, primary screen, cell-based, HEK293 M3R inducible RGS4, calcium flux | Fluo-4 calcium flux; hits give high values; triggered by carbachol at its EC20 | AID 463165, 2010 | Regulator of G-protein signaling 4 (Homo sapiens), P49798 | hit rate 0.45% among 310,000 | B-score at 10 µM;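 active means B-score, a plate-corrected calcium signal, over three deviations above library mean, with baseline fluorescence within five deviations of library mean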;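 further: RGS4 expression induced by doxycycline in cells with stable M3 receptor; B-score is computed from the integrated fluorescence ratio over baseline after carbachol; higher B-score means a larger calcium signal and so more RGS4 inhibition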
Target sequence (P49798 whole entry, looked up): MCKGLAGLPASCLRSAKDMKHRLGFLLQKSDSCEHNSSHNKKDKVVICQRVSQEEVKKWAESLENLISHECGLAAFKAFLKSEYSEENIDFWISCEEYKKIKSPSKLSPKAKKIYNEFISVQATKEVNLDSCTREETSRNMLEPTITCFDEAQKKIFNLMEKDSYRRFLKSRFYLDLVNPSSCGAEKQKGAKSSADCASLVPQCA
MrgX1 agonist – agonists of human MrgX1 receptor, primary screen, HEK293 cells, Fluo-4 calcium flux | Mas-related G-protein coupled receptor member X1 (Homo sapiens), Q96LB2 | Fluo-4 calcium fluorescence, agonist mode; hits give high values | hit rate 0.44% among 310,000 | B-score at 10 µM;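 active means calcium response B-score plate-corrected fluorescence ratio at least 3 library SD, with starting fluorescence B-score inside 5 SD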
Target sequence (Q96LB2 whole entry, looked up): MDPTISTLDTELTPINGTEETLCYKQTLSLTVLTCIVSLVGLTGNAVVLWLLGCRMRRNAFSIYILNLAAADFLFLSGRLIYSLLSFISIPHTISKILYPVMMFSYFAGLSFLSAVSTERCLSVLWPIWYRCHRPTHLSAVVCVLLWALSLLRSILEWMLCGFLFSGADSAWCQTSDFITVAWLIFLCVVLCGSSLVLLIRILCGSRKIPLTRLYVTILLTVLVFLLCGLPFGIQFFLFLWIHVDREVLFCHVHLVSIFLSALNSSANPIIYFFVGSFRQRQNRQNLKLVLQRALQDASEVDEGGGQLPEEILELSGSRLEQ
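Test system: HEK293 cells stably expressing human MrgX1 receptor; amount: 15,000 cells per well; doses: compound delivered in addition one of three; times: overnight plating before 1 h dye loading; detection: Fluo-4 NW calcium-flux fluorescence, kinetic read; read-out basis: B-scored fluorescence response ratio; controls: positive and negative controls per plate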
MrgX1 allo act – positive allosteric modulators of MrgX1, primary screen, HEK293 cells, Fluo-4 calcium flux. FDSS; hits give high values. B-score at 10 µM. AID 588675, 2011. Mas-related G-protein coupled receptor member X1 (Homo sapiens), Q96LB2. hit rate 0.63% among 310,000;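 active means plate-corrected calcium response at least 3 library SD above typical, normal starting fluorescence, not activating the receptor alone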;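 further: compound read alongside a low EC10 to EC30 dose of BAM8-22 agonist; peak minus trough fluorescence over baseline measured at the second addition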
MrgX1 antag – antagonists of human MrgX1 receptor, primary screen, HEK293 cells, Fluo-4 calcium flux | Mas-related G-protein coupled receptor member X1 (Homo sapiens), Q96LB2 | BAM8-22 antagonism; hits give low values | B-score at 10 µM | hit rate 1.3% among 310,000 | AID 588676, 2011;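 active means calcium-response B-score plate-corrected more than 3 library SD below zero, starting fluorescence within 5 deviations, no agonist response on first addition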;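 further: peak minus trough fluorescence over baseline after final BAM8-22 challenge near maximal dose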
MrgX1 ag reconf – MrgX1 receptor agonists, duplicate retest, confirmation, HEK293 cells, Fluo-4 calcium flux; shares compounds with MrgX1 agonist; Fluo-4 calcium fluorescence, FDSS; activation, % at 10 µM; hit rate 78% among 600;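 active means calcium signal rise, corrected for plate position, at least 3 library SD high, with starting brightness within 5 such deviations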
HEK293 Ca flux – nonspecific calcium signal in parental HEK293, confirmation, counter-screen for MrgX1 antagonist project, parental HEK293 cells, Fluo-4 calcium flux; shares compounds with MrgX1 antag; Fluo-4 calcium fluorescence, FDSS; fluorescence ratio F(max-min)/F0 at 10 µM; hit rate 2% among 4,000; AID 624111, 2012;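 active means duplicate-averaged calcium fluorescence ratio at least three times the standard deviation of buffer wells, a nonspecific response in parental cells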
HEK293 Ca counter – calcium response in parental HEK293 cells, primary screen, counter-screen for MrgX1 allosteric activator project, cell-based, Fluo-4 calcium flux, duplicate; fluorescence ratio F(max-min)/F0 at 10 µM; shares compounds with MrgX1 antag; hit rate 0.4% among 4,000; Fluo-4 fluorescence ratio; hits give high values;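 active means calcium fluorescence ratio, averaged over duplicates, at least 3 SD of the buffer-well ratio, meaning a nonspecific response in receptor-free cells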;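 further: untransfected parental HEK293 lacking MrgX1 used as counterscreen for MrgX1 allosteric activators; fluorescence change taken during the second addition on a kinetic imager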
HEK293 Ca cntr2 – calcium response in parental HEK293 cells, primary screen, counter-screen for MrgX1 agonist project, cell-based, Fluo-4 calcium flux, duplicate, agonist mode; shares compounds with MrgX1 antag; Fluo-4 calcium fluorescence (FDSS); hits give high values; fluorescence ratio F(max-min)/F0 at 10 µM; hit rate 8.7% among 4,000; AID 624115, 2012;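 active means calcium fluorescence ratio at least three times the spread of buffer wells, meaning a non-specific response in parental cells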
Numbers stand for hits; – = inactive; · = not tested or not shown.

SMILES | RGS4 act | RGS4 block | MrgX1 agonist | MrgX1 allo act | MrgX1 antag | MrgX1 ag reconf | HEK293 Ca flux | HEK293 Ca counter | HEK293 Ca cntr2
CC(=O)c1ccc(OC(=O)c2ccc(-n3nc(C)cc3C)cc2)cc1 | – | – | – | – | – | · | · | · | ·
Cc1cc(C(=O)NNC(=O)c2ccc(Cl)cc2Cl)c(C)o1 | – | – | – | – | – | · | · | · | ·
COc1cccc(CN(C)C(=O)c2cc(COc3c(F)cccc3F)on2)c1 | – | – | – | – | – | · | · | · | ·
COc1cc(/C=C/C(=O)CC(=O)/C=C/c2ccc(O)c(OC)c2)ccc1O | – | – | 143 | – | – | – | 0.033 | – | 212
COc1cc(OC)c(OC)cc1NC(=O)CC1COc2ccccc2O1 (centres undefined) | – | – | – | – | – | · | · | · | ·
O=C(NC(=S)NNC(=O)c1ccccc1O)c1cccs1 | – | – | 132 | – | – | 358% | – | – | 71
N[C@@H](Cc1c[nH]c2ccc(O)cc12)C(=O)O | · | · | 32 | – | – | – | – | – | –
O=C(CN1CCN(Cc2ccccc2Cl)C1=O)NC1CCCCCCC1 | – | – | – | – | – | · | · | · | ·
Cc1ccccc1NC(=O)CN1CCOCC1 | – | – | 35 | – | – | – | – | – | –
C/C(=N\NC(=O)C(O)(c1ccccc1)c1ccccc1)c1ccc(NC(=O)CCCC(=O)O)cc1 | – | – | – | – | – | · | · | · | ·
OCCN(Cc1ccccc1)CC(O)COc1ccc2c(c1)OCO2 (centres undefined) | – | – | – | – | – | · | · | · | ·
CCCCC[C@H]1CN(C2CCCCC2)C(=O)[C@@H]1CC(=O)NCc1ccccc1 | – | – | – | – | – | · | · | · | ·
O=C(CN1C(=O)NC2(CCCC2)C1=O)OCc1ccc(Cl)c(Cl)c1 | – | – | – | – | – | · | · | · | ·
COc1ccccc1NC(=O)CCCCCN1C(=O)c2cccc([N+](=O)[O-])c2C1=O | – | – | – | – | – | · | · | · | ·
Cc1ccc(CN(Cc2ccccn2)C(=O)Nc2c(F)cccc2F)cc1 | – | – | – | – | – | · | · | · | ·
N#Cc1nc(Cc2ccccc2)oc1NCc1ccccc1 | – | – | 31 | – | – | 108% | – | – | –
CC1CN(C(=O)c2ccn(C)n2)CC(C)O1 (centres undefined) | – | – | – | – | – | · | · | · | ·
COc1ccc(C(=O)NNC(=S)NC(=O)c2ccco2)cc1 | – | – | 84 | – | – | 486% | – | – | 86
O=S(=O)(c1ccc(F)c(F)c1)N1CCC2(CC1)OCCO2 | – | – | – | – | – | · | · | · | ·
Nc1ccc(-c2cnc3ccccc3n2)cc1 | – | – | 28 | – | – | 87% | – | – | –
COc1cccc(-c2nnc(NC(=O)c3cccc(F)c3)o2)c1 | – | – | 28 | – | – | 686% | – | – | 107
Cc1cccc(NC(=O)NC2CCCc3ccccc32)c1 (centres undefined) | – | – | – | – | – | · | · | · | ·
CC1=C(C(=O)Nc2ccc(C(=O)NCCCN3CCCCC3)cc2)SCCO1 | – | – | – | – | – | · | · | · | ·
Cc1ccc2nc(/C(C#N)=C\c3ccc(N4CCOCC4)o3)[nH]c2c1 | – | – | 68 | – | – | – | 0.33 | – | –
CCN(CC)S(=O)(=O)c1ccc(NC(=O)Cc2cccs2)cc1 | – | – | – | – | – | · | · | · | ·
SMILES | RGS4 act | RGS4 block | MrgX1 agonist | MrgX1 allo act | MrgX1 antag | MrgX1 ag reconf | HEK293 Ca flux | HEK293 Ca counter | HEK293 Ca cntr2
Cc1ccc(N2C=Nc3ccc(C)c4nc(C)cc2c34)cc1 | – | – | 28 | – | – | 98% | – | – | –
O=C(NNC(=S)NC(=O)c1ccco1)c1ccc(F)cc1 | – | – | 69 | – | – | 201% | – | – | 47
Cc1cc(C)n(-c2nc(C)nc(NCc3ccccc3)n2)n1 | – | – | 34 | – | – | 130% | – | – | –
COc1ccc(N2C(=O)C3C(C2=O)C(C(=O)c2ccc(Cl)cc2)N2CCCC32)cc1 (centres undefined) | – | – | 72 | – | – | – | – | – | –
O=C(C1Cc2ccccc2CN1S(=O)(=O)c1ccc(F)cc1)N1CCCCC1 (centres undefined) | – | – | 33 | – | – | 243% | – | – | 74
CCCN1CCC(NC(=S)Nc2ccc(S(N)(=O)=O)cc2)CC1 | – | – | – | – | – | · | · | · | ·
O=C(Cc1ccc(Cl)cc1Cl)OCC(=O)N1CCN(C(=O)c2ccco2)CC1 | – | – | 29 | – | – | – | – | – | –
COc1ccc(C(C)NC(=S)NCc2ccc(F)cc2)cc1 (centres undefined) | – | – | – | – | – | · | · | · | ·
Nc1ncnc2c1ncn2C1OC(C(=O)NC2CC2)C(O)C1O (centres undefined) | · | · | 30 | – | – | 100% | – | – | –
CCN(CC)CCOC(=O)c1ccccc1Br | – | – | – | – | – | · | · | · | ·
CCCCCC(=O)NC(=S)NC1C2CC3CC(C2)CC1C3 (centres undefined) | – | – | – | – | – | · | · | · | ·
CCc1nnc(NC(=O)CSc2nnc(C(C)NC(=O)c3ccccc3)n2C)s1 (centres undefined) | – | – | – | – | – | · | · | · | ·
O=C1N/C(=C/c2ccc(Br)cc2)C(O)=C1C=NCc1ccccc1 | – | – | – | – | – | · | · | · | ·
Cc1ccccc1C(=O)NNC(=S)NC(=O)c1cccs1 | – | – | 79 | – | – | 651% | – | – | 130
CC(C)CCNc1nc(-c2ccco2)c2c(c1C#N)CCCC2 | – | – | 27 | – | – | – | – | – | –
CCOc1ccccc1NC(=S)N1CCN(c2nc(-c3ccc(F)cc3)cs2)CC1 | – | – | – | – | – | · | · | · | ·
O=c1c2c([nH]n1-c1ccccc1)CCSC2 | – | – | – | – | – | · | · | · | ·

Screens: PubChem BioAssay, Johns Hopkins Ion Channel Center
